CHOP inhibitor: inhibitors of CHOP induction in ER stress response; CHO-K1 CHOP-promoter luciferase, tunicamycin-induced, 15-18 h; inhibition, % at 10 µM; 3.8% of 220,000 active; AID 2732;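 active = compounds that reduced the stress-induced luciferase reporter signal by more than about 70% of percent inhibition, limit read from the data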
Jurkat NFkB inh: lowers PMA/ionomycin-induced NF-kB signal in Jurkat cells; PMA/ionomycin-induced NF-kB luciferase reporter, luminescence; inhibition, % at 4 µM; 0.53% of 330,000 active; in the data active = inhibition above about 50%
XBP1 UPR activ: activators of adaptive arm of unfolded protein response (XBP1); CHO-XBP1 luciferase reporter, IRE1-XBP1 UPR activation, luminescence; percent of tunicamycin response, DMSO as zero; AID 463104; activation, % at 20 µM; 0.33% of 330,000 active;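 active = versus positive control, 20 µM dose yields 30% or more activation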
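incubation = overnight seeding at 37 °C, 6 h compound treatment at 37 °C | assay system = CHO-XBP1 cells stably carrying IRE1-XBP1-driven luciferase reporter | input = 1000 cells per well | detection = luciferase luminescence | dosing = single point, 20 µM final compound, 1% DMSO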
697 NFkB inh: inhibitors of the PMA/ionomycin-induced NF-kB reporter in 697 B cells | 697 B-cell NF-kB luciferase reporter, 16 h | inhibition, % at 4 µM | 0.33% of 330,000 active; in the data active = inhibition above about 35%
CHOP UPR activ: apoptotic UPR (CHOP) activation | AID 449763 | activation, % at 10 µM | CHO-CHOP luciferase reporter, luminescence; percent of tunicamycin response over DMSO baseline | 0.34% of 330,000 active;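 active = at 10 µM dose, activation of 40% or more, normalized to positive control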
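Evaluation: % reporter activation, DMSO baseline versus tunicamycin full activation; System: CHO-CHOP luciferase reporter cell line; Input: 500 cells/well; Incubation: 6 h compound treatment, 37 °C; Measured by: Steady-Glo luciferase luminescence; Dosing: one dose, 10 µM in 0.5% DMSO; Buffer or medium: F12 medium, 10% FBS; Benchmarks: positive tunicamycin 10 µg/mL, negative DMSO alone.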
697 NFkB conf: lowers PMA/ionomycin-induced NF-kB signal in 697 B cells | 35% of 2,000 active | shares compounds with 697 NFkB inh | AID 449746 | inhibition, % at 4 µM | 697 B-cell NF-kB luciferase, 16 h; in the data active = inhibition mostly above about 28%, no sharp cut-off; inactive = mostly below about 22%
Each line names hits and unclear results; the compound was inactive in the other large screens (follow-up assays come after a bar, where shown). The sample as a whole holds a higher share of hits than the screen did.

COc1cccc(C(=O)Nc2ccc3c(c2)CCCN3C(=O)c2cccs2)c1OC	none (no result: CHOP inhibitor)
CCOc1ccc(C(=O)NC2CCN(C(=O)Nc3ccc(F)cc3)CC2)cc1	none (no result: CHOP inhibitor)
Cc1nc2ccccc2n(CC(=O)Nc2cc(Cl)cc(Cl)c2)c1=O	none
CN1CCN(c2nc(-c3ccccn3)nc3ccccc23)CC1	none
Nc1c(N(CCCO)C(=O)C2CCCCC2)c(=O)[nH]c(=O)n1Cc1ccccc1	none (no result: CHOP inhibitor)
O=C(O)CCc1nn2c3ccccc3n(Cc3ccccc3F)c2nc1=O	697 NFkB inh 41 | 697 NFkB conf inactive
COc1ccc(/C=C2/SC(=S)N(CCCC(=O)Nc3cccc(O)c3)C2=O)cc1	697 NFkB inh 63 (no result: CHOP inhibitor) | 697 NFkB conf 71
Cc1ccc2nc(-c3ccc(NC(=O)CN4CCN(c5ccccn5)CC4)cc3)sc2c1	none | 697 NFkB conf inactive
Cc1cc(C(=O)CN2C(=O)c3ccccc3C2=O)c(C)n1Cc1cccs1	none
COc1ccc(N2CCN(C(=O)c3cc4c(-c5cccc(OC)c5)nn(C)c4s3)CC2)cc1	none
Cn1c(=O)n(C)c2cc(NS(=O)(=O)c3ccccc3)ccc21	697 NFkB inh 36 (no result: CHOP inhibitor) | 697 NFkB conf 32
COc1cc(OC)c(/C=N/NC(N)=S)cc1Br	697 NFkB inh 55.2 | 697 NFkB conf 18.0
CC(=O)C1=NN(c2ccccc2)C(c2cccs2)N1c1ccc(N(C)C)cc1 (centres undefined)	697 NFkB inh 69 | 697 NFkB conf 38
Cc1ccc(-c2nn3c(C)nnc3c3ccccc23)cc1S(=O)(=O)NCc1ccco1	697 NFkB inh 43 | 697 NFkB conf 43
COc1ccccc1NC(=O)COC(=O)c1cc([N+](=O)[O-])ccc1N1CCCC1	none (no result: CHOP inhibitor)
Cc1noc(C)c1COc1ccc(C(=O)OCC(=O)Nc2cccc(S(=O)(=O)N3CCOCC3)c2)cc1	697 NFkB inh 39 | 697 NFkB conf inactive
Cc1nc2c(-c3ccc(F)cc3)cnn2c(N)c1-c1ccc(F)cc1	none (no result: CHOP inhibitor) | 697 NFkB conf inactive
O=C(NNc1cccc([N+](=O)[O-])c1)/C(=C\c1cccnc1)NC(=O)c1ccccc1	none
CCOc1ccc(/C=C2\SC(=S)N(CCC(=O)Nc3ccc(C(=O)O)cc3)C2=O)cc1	697 NFkB inh 81 (no result: CHOP inhibitor) | 697 NFkB conf 77
Cc1cccc(N=[N+]([O-])c2cccc(C)n2)n1	none (no result: CHOP inhibitor, Jurkat NFkB inh)
CCC(=O)c1ccc(OCC(=O)OC(C)C(=O)NCc2ccc3c(c2)OCO3)cc1 (centres undefined)	none (no result: CHOP inhibitor)
O=C(Nc1cccc([N+](=O)[O-])c1)c1ccccc1	none
CN(CC(=O)Nc1ccc(Cl)cc1)CC(=O)Nc1cccc(Br)c1	none (no result: CHOP inhibitor)
COc1ccc(OC)c(N/C(=N/C(=S)Nc2ccccc2)Nc2nc(C)cc(C)n2)c1	none
Cc1ccc(-c2nn3c(C)nnc3c3ccccc23)cc1S(=O)(=O)NC(C)(C)CO	697 NFkB inh 36 | 697 NFkB conf 61
Cc1cc2ncc(-c3cccs3)nc2cc1C	none (no result: CHOP inhibitor) | 697 NFkB conf inactive
COC(=O)c1ccc(CNC(=O)COC(=O)C2CC3C=CC2C3)cc1 (centres undefined)	none
Cc1ccc(NC(=O)N/C=C/c2ccc(Cl)cc2)cc1	none
Cc1ccc(C(=O)OCC(=O)N(CC(C)C)c2c(N)n(Cc3ccccc3)c(=O)[nH]c2=O)o1	697 NFkB inh 40.4 (no result: CHOP inhibitor) | 697 NFkB conf 26.5
O=C(Nc1cccc2nsnc12)c1ccc(-c2ccc(Br)cc2)o1	none
Cc1nnc(SC(C)C(=O)Nc2ncc(Cl)cc2Cl)n1Cc1ccccc1 (centres undefined)	none
CCC(=O)Nc1ccc2oc(-c3cccc(C)c3)nc2c1	none | 697 NFkB conf inactive
O=C(CCCN1C(=O)/C(=C/c2ccccc2Cl)SC1=S)NNC(=O)c1ccncc1	697 NFkB inh 48 | 697 NFkB conf 56
COc1cc(-c2nc3ccc(N4CCN(C)CC4)cc3[nH]2)cc(OC)c1OC	697 NFkB inh 37.8 | 697 NFkB conf 31.4
CCOc1ccc(OCc2cccc(C(=O)N3CCCC3)c2)cc1	none
CCOc1ccc(CNC(=O)c2cc3oc4ccccc4c3n2C)cc1	none | 697 NFkB conf inactive
CCOC(=O)N1CCN(C(=O)/C(=C/c2cccs2)NC(=O)c2ccc(OC)c(OC)c2)CC1	none (no result: CHOP inhibitor)
COc1ccccc1NC(=O)NCc1ccc2c(c1)OCO2	none
CC(OC(=O)Cn1cnc2ccccc2c1=O)C(=O)NCc1ccccc1 (centres undefined)	none (no result: CHOP inhibitor)
O=C(CCC1CCCN(Cc2ccncc2)C1)NCc1ccc(F)c(F)c1 (centres undefined)	none
COc1ccc(/C=C2\SC(=S)N(CCC(=O)Nc3cccc(O)c3)C2=O)cc1OC	697 NFkB inh 37 (no result: CHOP inhibitor) | 697 NFkB conf inactive
CS(=O)(=O)c1ccc(NC(=O)CCN2C(=O)C3CCCCC3C2=O)cc1 (centres undefined)	none (no result: CHOP inhibitor)
O=C(CN1CCOCC1)Nc1ncc(Cc2ccccc2Cl)s1	none
CC(=O)c1ccc(N2CCN(c3ccnc4cc(Cl)ccc34)CC2)cc1	697 NFkB inh 41.5 (no result: CHOP inhibitor) | 697 NFkB conf inactive
CSc1nc2c(c(=O)[nH]c(=O)n2C)n1Cc1ccc(Cl)cc1	none (no result: CHOP inhibitor)
Cc1cc(S(=O)(=O)Nc2cccc(Cl)c2)c(C)s1	none
COc1ccccc1Oc1ccc(NC(=O)Cc2ccccc2)cc1	none (no result: CHOP inhibitor)
CCC(CC)C(=O)Nc1ccc(Sc2ccc([N+](=O)[O-])cc2)cc1	697 NFkB inh 37 | 697 NFkB conf 30
CC(=O)c1ccc(S(=O)(=O)N2CCC(NC(=O)c3ccccc3)CC2)cc1	none (no result: CHOP inhibitor)
CN(C)CCCN=Cc1c(-c2ccccc2)[nH]n(-c2nc3ccccc3s2)c1=O	697 NFkB inh 42 | 697 NFkB conf 44
Cn1c(=O)[nH]c(=O)c2c1nc(N1CCOCC1)n2CCc1ccccc1	697 NFkB inh 47 | 697 NFkB conf inactive
CN1CCN(S(=O)(=O)c2cc([N+](=O)[O-])ccc2N/N=C/c2ccc(Cl)cc2)CC1	none
CC(=O)c1ccc(NC(=O)c2cnn3ccccc23)cc1	697 NFkB inh 36 | 697 NFkB conf inactive
NC(=O)COc1cccc(/C=N/NC(=O)c2ccc(-n3cccc3)cc2)c1	697 NFkB inh 52 | 697 NFkB conf inactive
COc1ccc(-c2nn(-c3ccccc3)cc2/C=C(\C#N)C(N)=O)cc1[N+](=O)[O-]	697 NFkB inh 38 | 697 NFkB conf inactive
CCOc1ccc(/C=N/NS(=O)(=O)c2ccc(C)cc2)cc1OC	none (no result: CHOP inhibitor)
CCC(NC(=O)CCc1c(C)c2cc3c4c(oc3cc2oc1=O)CCCC4)C(=O)O (centres undefined)	697 NFkB inh 49 (no result: CHOP inhibitor) | 697 NFkB conf inactive
CC(=O)N1N=C(c2ccc(C)cc2)OC1c1ccc(C(C)C)cc1 (centres undefined)	none
CCc1cc(C(=O)N2CCc3c([nH]c4ccccc34)C2c2ccc(OC)cc2F)no1 (centres undefined)	none | 697 NFkB conf inactive
O=C1N[C@H]2CC=C[C@H]2Nc2ccccc21	none (no result: CHOP inhibitor, Jurkat NFkB inh)
O=C1NC[C@H](c2ccccc2)OC(=O)[C@@H](Cc2ccc(F)cc2)C/C=C\C[C@H]1CC(=O)N(CCO)Cc1ccccc1	697 NFkB inh 40 (no result: CHOP inhibitor) | 697 NFkB conf 24

Screens: PubChem BioAssay, several laboratories
